{
  "source": "ChEMBL document CHEMBL5058577",
  "about": "“EUbOPEN Chemogenomics Library 2 (Multiplex)” (2022)",
  "test_system": "Fibroblast",
  "test": "Multiplex assay against human fibroblast",
  "assay_type": "toxicity, cell-based",
  "details": "10 µM, compound concentration 10 uM",
  "summary_of_the_method": "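Cells were classed with CellPathfinder machine-learning gating, first as Hoechst high-intensity objects or normal cells, then (normal cells) as healthy, pyknosed or fragmented nuclei, and finally (pyknosed cells) as mitotic or apoptotic. Staining of live cells at seeding used Hoechst33342, BioTracker Green Microtubule Cytoskeleton Dye, MitoTracker Red and Annexin V Alexa Fluor 680, with imaging on a CQ1 microscope at 37°C and 5% CO2 after compound addition. Tubulin, mitochondrial-mass and membrane-permeability phenotypes are per cents of healthy-nucleus cells.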",
  "note": "Where “and” joins values, the source holds several entries; their conditions need not be identical. Identical values can stand only once.",
  "data": [
    {"compound": "CC(=O)O[C@H]1C(=O)[C@@]2(C)[C@H]([C@H](OC(=O)c3ccccc3)[C@]3(O)C[C@H](OC(=O)[C@H](O)[C@@H](NC(=O)c4ccccc4)c4ccccc4)C(C)=C1C3(C)C)[C@]1(OC(C)=O)CO[C@@H]1C[C@@H]2O", "note": "[PACLITAXEL]", "values": [
      {"measurement": "Population Apoptotic (%)", "setting": "12 h, replicate 1", "value": "65% and 41%"},
      {"measurement": "Population Fragmented Nuclei (%)", "setting": "12 h, replicate 1", "value": "19% and 23%"},
      {"measurement": "Population Healthy Nuclei (%)", "setting": "12 h, replicate 1", "value": "63% and 56%"},
      {"measurement": "Population Hoechst High Intensity Objects (%)", "setting": "12 h, replicate 1", "value": "5% and 3%"},
      {"measurement": "Population Membrane Permeable-Phenotype (%)", "setting": "12 h, replicate 1", "value": "0% and 1%"},
      {"measurement": "Population Mitochondria Different-Phenotype (%)", "setting": "12 h, replicate 1", "value": "10% and 9%"},
      {"measurement": "Population Mitotic Cells (%)", "setting": "12 h, replicate 1", "value": "34% and 58%"},
      {"measurement": "Population Normal (%)", "setting": "12 h, replicate 1", "value": "94% and 96%"},
      {"measurement": "Population Pyknosed Nuclei (%)", "setting": "12 h, replicate 1", "value": "16% and 19%"},
      {"measurement": "Population Tubulin-Different-Phenotype (%)", "setting": "12 h, replicate 1", "value": "17% and 19%"},
      {"measurement": "Total Cell Count", "setting": "12 h, replicate 1", "value": "167 and 151"},
      {"measurement": "Population Apoptotic (%)", "setting": "12 h, replicate 2", "value": "39% and 43%"},
      {"measurement": "Population Fragmented Nuclei (%)", "setting": "12 h, replicate 2", "value": "34% and 32%"},
      {"measurement": "Population Healthy Nuclei (%)", "setting": "12 h, replicate 2", "value": "39% and 32%"},
      {"measurement": "Population Hoechst High Intensity Objects (%)", "setting": "12 h, replicate 2", "value": 1, "unit": "%"},
      {"measurement": "Population Membrane Permeable-Phenotype (%)", "setting": "12 h, replicate 2", "value": "6% and 8%"},
      {"measurement": "Population Mitochondria Different-Phenotype (%)", "setting": "12 h, replicate 2", "value": "13% and 19%"},
      {"measurement": "Population Mitotic Cells (%)", "setting": "12 h, replicate 2", "value": "60% and 56%"},
      {"measurement": "Population Normal (%)", "setting": "12 h, replicate 2", "value": 98, "unit": "%"},
      {"measurement": "Population Pyknosed Nuclei (%)", "setting": "12 h, replicate 2", "value": "25% and 34%"},
      {"measurement": "Population Tubulin-Different-Phenotype (%)", "setting": "12 h, replicate 2", "value": "44% and 52%"},
      {"measurement": "Total Cell Count", "setting": "12 h, replicate 2", "value": "111 and 142"},
      {"measurement": "Population Apoptotic (%)", "setting": "24 h, replicate 1", "value": "70% and 60%"},
      {"measurement": "Population Fragmented Nuclei (%)", "setting": "24 h, replicate 1", "value": "19% and 21%"},
      {"measurement": "Population Healthy Nuclei (%)", "setting": "24 h, replicate 1", "value": "63% and 58%"},
      {"measurement": "Population Hoechst High Intensity Objects (%)", "setting": "24 h, replicate 1", "value": "1% and 3%"},
      {"measurement": "Population Membrane Permeable-Phenotype (%)", "setting": "24 h, replicate 1", "value": "0% and 1%"},
      {"measurement": "Population Mitochondria Different-Phenotype (%)", "setting": "24 h, replicate 1", "value": "9% and 13%"},
      {"measurement": "Population Mitotic Cells (%)", "setting": "24 h, replicate 1", "value": "29% and 40%"},
      {"measurement": "Population Normal (%)", "setting": "24 h, replicate 1", "value": "98% and 96%"},
      {"measurement": "Population Pyknosed Nuclei (%)", "setting": "24 h, replicate 1", "value": "16% and 20%"},
      {"measurement": "Population Tubulin-Different-Phenotype (%)", "setting": "24 h, replicate 1", "value": "12% and 24%"},
      {"measurement": "Total Cell Count", "setting": "24 h, replicate 1", "value": "164 and 155"},
      {"measurement": "Population Apoptotic (%)", "setting": "24 h, replicate 2", "value": "30% and 62%"},
      {"measurement": "Population Fragmented Nuclei (%)", "setting": "24 h, replicate 2", "value": "36% and 27%"},
      {"measurement": "Population Healthy Nuclei (%)", "setting": "24 h, replicate 2", "value": "45% and 43%"},
      {"measurement": "Population Hoechst High Intensity Objects (%)", "setting": "24 h, replicate 2", "value": "2% and 4%"},
      {"measurement": "Population Membrane Permeable-Phenotype (%)", "setting": "24 h, replicate 2", "value": "6% and 11%"},
      {"measurement": "Population Mitochondria Different-Phenotype (%)", "setting": "24 h, replicate 2", "value": "10% and 19%"},
      {"measurement": "Population Mitotic Cells (%)", "setting": "24 h, replicate 2", "value": "70% and 37%"},
      {"measurement": "Population Normal (%)", "setting": "24 h, replicate 2", "value": 97, "unit": "%"},
      {"measurement": "Population Pyknosed Nuclei (%)", "setting": "24 h, replicate 2", "value": "18% and 29%"},
      {"measurement": "Population Tubulin-Different-Phenotype (%)", "setting": "24 h, replicate 2", "value": "40% and 48%"},
      {"measurement": "Total Cell Count", "setting": "24 h, replicate 2", "value": "114 and 125"},
      {"measurement": "Population Apoptotic (%)", "setting": "48 h, replicate 1", "value": "76% and 84%"},
      {"measurement": "Population Fragmented Nuclei (%)", "setting": "48 h, replicate 1", "value": "31% and 28%"},
      {"measurement": "Population Healthy Nuclei (%)", "setting": "48 h, replicate 1", "value": "50% and 53%"},
      {"measurement": "Population Hoechst High Intensity Objects (%)", "setting": "48 h, replicate 1", "value": 4, "unit": "%"},
      {"measurement": "Population Membrane Permeable-Phenotype (%)", "setting": "48 h, replicate 1", "value": 0, "unit": "%"},
      {"measurement": "Population Mitochondria Different-Phenotype (%)", "setting": "48 h, replicate 1", "value": "16% and 18%"},
      {"measurement": "Population Mitotic Cells (%)", "setting": "48 h, replicate 1", "value": "23% and 16%"},
      {"measurement": "Population Normal (%)", "setting": "48 h, replicate 1", "value": 95, "unit": "%"},
      {"measurement": "Population Pyknosed Nuclei (%)", "setting": "48 h, replicate 1", "value": 17, "unit": "%"},
      {"measurement": "Population Tubulin-Different-Phenotype (%)", "setting": "48 h, replicate 1", "value": "20% and 23%"},
      {"measurement": "Total Cell Count", "setting": "48 h, replicate 1", "value": "177 and 150"},
      {"measurement": "Population Apoptotic (%)", "setting": "48 h, replicate 2", "value": "54% and 56%"},
      {"measurement": "Population Fragmented Nuclei (%)", "setting": "48 h, replicate 2", "value": "48% and 41%"},
      {"measurement": "Population Healthy Nuclei (%)", "setting": "48 h, replicate 2", "value": "42% and 47%"},
      {"measurement": "Population Hoechst High Intensity Objects (%)", "setting": "48 h, replicate 2", "value": "0% and 1%"},
      {"measurement": "Population Membrane Permeable-Phenotype (%)", "setting": "48 h, replicate 2", "value": "3% and 8%"},
      {"measurement": "Population Mitochondria Different-Phenotype (%)", "setting": "48 h, replicate 2", "value": "9% and 14%"},
      {"measurement": "Population Mitotic Cells (%)", "setting": "48 h, replicate 2", "value": "45% and 43%"},
      {"measurement": "Population Normal (%)", "setting": "48 h, replicate 2", "value": "100% and 98%"},
      {"measurement": "Population Pyknosed Nuclei (%)", "setting": "48 h, replicate 2", "value": "8% and 11%"},
      {"measurement": "Population Tubulin-Different-Phenotype (%)", "setting": "48 h, replicate 2", "value": "40% and 54%"},
      {"measurement": "Total Cell Count", "setting": "48 h, replicate 2", "value": "129 and 146"}
    ]}
  ]
}
